Experimental data collected from several papers.
Each line is one published result; the experiments were not run side by side.
OPRK1: Kappa-type opioid receptor (OPRK1, Homo sapiens, UniProt P41145)
HTR2A: 5-hydroxytryptamine receptor 2A (HTR2A, Homo sapiens, UniProt P28223)
SIGMAR1: Sigma non-opioid intracellular receptor 1 (SIGMAR1, Homo sapiens, UniProt Q99720)
PPO3: PPO3 (Agaricus bisporus, UniProt C7FF04)
SLC10A1: Hepatic sodium/bile acid cotransporter (SLC10A1, Homo sapiens, UniProt Q14973)

| SMILES | target | assay | conditions | Ki [µM] |
| --- | --- | --- | --- | --- |
| CCCNc1nc(C#Cc2ccc(Cl)s2)nc2c1ncn2[C@H]1[C@H](O)[C@H](O)[C@]2(C(=O)NC)C[C@H]12 | OPRK1 | cell-free assay |  | > 10 |
| CN(CCCCNC(=O)c1cc2ccccc2[nH]1)[C@@H]1Cc2cccc3[nH]c(=O)n(c23)C1 | HTR2A | ligand displacement, radioligand |  | 1.44 |
| O=C1NC(=O)C(c2ccccc2)(c2ccc(OCCCN3CCCCC3)cc2)N1 (stereo not drawn) | Histamine H4 receptor (HRH4, Homo sapiens, UniProt Q9H3N8) | ligand displacement, radioligand | cell membranes | > 100 |
| CCCn1nc(C(=O)N2CCCCC2)c2c1CCC(N1CCC(c3ccncc3)CC1)C2 (stereo not drawn) | SIGMAR1 | ligand displacement, radioligand |  | > 10 |
| CNC(=O)[C@@]12C[C@@H]1[C@@H](n1ccc3c(NC)ncnc31)[C@H](O)[C@@H]2O | OPRK1 | cell-free assay |  | > 10 |
| CC[C@H](C)[C@H](NC(=O)[C@H](CCC(=O)O)NC(=O)[C@H](CC(=O)O)NC(=O)CNC(=O)[C@H](CC(C)C)NC(=O)[C@H](CCCNC(=N)N)NC(=O)[C@H](CCC(N)=O)NC(=O)[C@H](CC(C)C)NC(=O)[C@H](CO)NC(=O)[C@H](CCC(N)=O)NC(=O)[C@@H](NC(=O)[C@H](CC(C)C)NC(=O)[C@H](Cc1c[nH]c2ccccc12)NC(=O)[C@@H](NC(=O)[C@H](CCC(=O)O)NC(=O)[C@@H]1CCCN1C(=O)[C@H](CCCNC(=N)N)NC(C)=O)[C@@H](C)CC)[C@@H](C)O)C(=O)N[C@@H](CC(N)=O)C(=O)N[C@@H](C)C(=O)N[C@@H](Cc1ccc(O)cc1)C(=O)N[C@@H](Cc1ccc(O)cc1)C(=O)N[C@@H](C)C(=O)N[C@@H](CCCNC(=N)N)C(N)=O | Bcl-2-like protein 1 (BCL2L1, Homo sapiens, UniProt Q07817) | ligand displacement, FP |  | ~2.1 |
| CCCn1nc(C(=O)N2CCCCC2)c2c1CCC(NCc1ccc(N3CCCCC3)cc1)C2 (stereo not drawn) | SIGMAR1 | ligand displacement, radioligand |  | > 10 |
| CNC(=O)[C@@]12C[C@@H]1[C@@H](n1cnc3c(NC)nc(C#Cc4ccc(F)c(F)c4)nc31)[C@H](O)[C@@H]2O | OPRK1 | cell-free assay |  | > 10 |
| Cc1ccc(CN(C)CC(=O)N2CCCN(Cc3ccc(Cl)cc3)CC2)c(Cl)c1 | OPRK1 | cell-free assay |  | 7.59 |
| CCOC(=O)[C@H](CCSC)NC(=O)c1ccc(C2CC2)c(Cc2ccc(F)cc2)n1 | Cannabinoid receptor 1 (CNR1, Homo sapiens, UniProt P21554) | ligand displacement, radioligand | cell membranes | 0.07 |
| CNC(=O)[C@@]12C[C@@H]1[C@@H](n1cnc3c(NC)nc(C#Cc4ccc(Br)s4)nc31)[C@H](O)[C@@H]2O | OPRK1 | cell-free assay |  | > 10 |
| CCCn1nc(C(=O)N2CCCCC2)c2c1CCC(Nc1ccc(N3CCCCC3)cc1)C2 (stereo not drawn) | SIGMAR1 | ligand displacement, radioligand |  | > 10 |
| CCc1cc(Cl)c(OC)c(C(=O)NC[C@@H]2CCCN2CC)c1O | Vesicular acetylcholine transporter (SLC18A3, Homo sapiens, UniProt Q16572) | ligand displacement, radioligand |  | > 1 |
| Cc1nc2n(c(=O)c1CCNCCc1c[nH]c3ccccc13)CCCC2 | HTR2A | ligand displacement, radioligand | cell membranes | > 10 |
| COc1ccc2c(ccn2CCCCN2Cc3cc(OC)c(OC)cc3C2)c1 | SIGMAR1 | ligand displacement, radioligand | cell membranes | 0.19 |
| CNc1nc(C#Cc2ccc(Cl)s2)nc2c1ncn2[C@@H]1O[C@H](C(=O)OC)[C@@H](O)[C@H]1O | OPRK1 | cell-free assay |  | > 10 |
| Cc1ccc(C(C)C)cc1NC(=O)COC(=O)/C=C/c1ccccc1O | PPO3 | enzyme activity, inhibitor |  | 2.2 |
| CCCCN1CCC(COC(=O)c2ccc(N)c(OCF)c2)CC1 | HTR2A | cell-free assay, radioligand |  | > 10 |
| CNC(=O)[C@@]12C[C@@H]1[C@@H](n1cnc3c(NCc4cccc(Cl)c4)nc(C#Cc4ccccc4)nc31)[C@H](O)[C@@H]2O | OPRK1 | cell-free assay |  | > 10 |
| COc1ccccc1N1CCN(CCCCNC(=O)c2cc3cc(OCCOCCOCCF)ccc3[nH]2)CC1 | SIGMAR1 | cell-free assay |  | > 10 |
| Cc1nc2n(c(=O)c1CCN1CCCCC1)CCCC2 | HTR2A | ligand displacement, radioligand | cell membranes | ~5 |
| CCCn1nc(C(=O)N(C)C)c2c1CCC(NCc1ccc(OC)cc1OC)C2 (stereo not drawn) | SIGMAR1 | ligand displacement, radioligand |  | > 10 |
| CNc1nc(C#Cc2ccccc2)nc2c1ncn2[C@H]1[C@H](O)[C@H](O)[C@@H]2C[C@@H]21 | OPRK1 | cell-free assay |  | > 10 |
| COc1ccccc1Oc1c(NS(=O)(=O)c2ccc(C(C)(C)C)cc2)nc(-c2ncccn2)nc1OCCO | SLC10A1 | transporter uptake, inhibitor |  | 145 |
| Nc1nc(N)c(N=Nc2ccc([N+](=O)[O-])cc2)c(Cl)n1 | PPO3 | enzyme activity, inhibitor |  | 6.56 |
| N=C(N)N1CCC[C@H]1c1nc(-c2ccc(CCc3ccc(C(F)(F)F)cc3)c(C(F)(F)F)c2)no1 | Sphingosine kinase 1 (SPHK1, Homo sapiens, UniProt Q9NYA1) | enzyme activity, inhibitor |  | 9 |
| Nc1nc(N)c(N=Nc2ccccc2[N+](=O)[O-])c(Cl)n1 | PPO3 | enzyme activity, inhibitor |  | 3.6 |
| CNC(=O)[C@@]12C[C@@H]1[C@@H](n1cnc3c(NC)nc(C#Cc4ccccc4)nc31)[C@H](O)[C@@H]2O | OPRK1 | cell-free assay |  | > 10 |
| CS(=O)(=O)CCNCc1ccc(-c2ccc3ncnc(Nc4ccc(OCc5cccc(F)c5)c(Cl)c4)c3c2)o1 | SLC10A1 | transporter uptake, inhibitor |  | 285 |
| COc1ccc(N=Nc2c(N)nc(N)nc2N)cc1 | PPO3 | enzyme activity, inhibitor |  | 7.63 |
